Measured values gathered from unrelated publications.
Effect on: binding
Pah: Phenylalanine-4-hydroxylase (Pah, Rattus norvegicus, UniProt P04176)
VHL: von Hippel-Lindau disease tumor suppressor (VHL, Homo sapiens, UniProt P40337)
SULT2A1: Sulfotransferase 2A1 (SULT2A1, Homo sapiens, UniProt Q06520)

| SMILES | target | test | setting | Kd |
| --- | --- | --- | --- | --- |
| Cc1cc(Nc2cc3ncccc3c(N[C@@H]3C[C@H]4CC[C@@H](C3)N4CCC#N)n2)n[nH]1 | Serine/threonine-protein kinase DCLK1 (DCLK1, Homo sapiens, UniProt O15075) | competition with immobilised ligand | – | 0.89 µM |
| c1cncc(-c2cccc(Nc3nccc(NC4CCCCC4)n3)c2)c1 | Ribosomal protein S6 kinase alpha-1, N-terminal kinase domain (RPS6KA1, Homo sapiens, UniProt Q15418) | competition with immobilised ligand | – | 4.4 µM |
| CC(C)C[C@H](N)C(=O)O | Pah | fluorescence | pH 7.5 | 93000 µM |
| NC(=O)[C@H](NNC(=O)c1c[nH]c2ccccc12)c1ccccc1 | GTPase KRas (KRAS, Homo sapiens, UniProt P01116, G12D) | MST | – | 3.5 µM |
| Cc1ncsc1-c1ccc(CNC(=O)[C@@H]2C[C@H](O)CN2C(=O)[C@@H](NC(=O)C2(F)CC2)C(C)(C)C)c(OCCOc2ccc(CN3CCN(c4cc(-c5ccccc5O)nnc4N)CC3)cc2)c1 | VHL | SPR | – | > 10 µM |
| CC(=O)N[C@H]1[C@H]([C@H](O)[C@H](O)CO)O[C@@](O[C@H]2[C@@H](O)[C@@H](CO)O[C@@H](O[C@H]3[C@H](O)[C@@H](NC(C)=O)C(O)O[C@@H]3CO)[C@@H]2O)(C(=O)O)C[C@@H]1O (stereo partly shown) | SIGLEC5 (Homo sapiens, UniProt O15389, C36A) | NMR | – | 7000 µM |
| N[C@@H](Cc1ccccc1)C(=O)O | Pah | fluorescence | pH 7.5 | 54 µM |
| C=C(C)[C@@H]1CC[C@]2(C)CC[C@]3(C)[C@H](CC[C@@H]4[C@@]5(C)CC[C@H](O)C(C)(C)[C@@H]5CC[C@]43C)[C@@H]12 | GTPase KRas (KRAS, Homo sapiens, UniProt P01116) | ITC | – | 0.33 µM |
| Cc1cnc(-c2ccc(-c3ccc(NC(=O)Nc4c(F)cc(F)cc4F)cc3F)c3c2C(=O)NC3)[nH]1 | Serine/threonine-protein kinase 3 (STK3, Homo sapiens, UniProt Q13188) | competition with immobilised ligand | – | 0.0039 µM |
| C[C@]12CC[C@H](O)CC1=CC[C@@H]1[C@@H]2CC[C@]2(C)C(=O)CC[C@@H]12 | SULT2A1 | fluorescence | – | 0.29 µM |
| Cc1cc2nc3c(=O)[nH]c(=O)nc-3n(C[C@H](O)[C@H](O)[C@H](O)COP(=O)(O)OP(=O)(O)OC[C@H]3O[C@@H](n4cnc5c(N)ncnc54)[C@H](O)[C@@H]3O)c2cc1C | Annexin A11 (Homo sapiens, UniProt P50995) | – | lysate | 0.055 µM |
| NC(=O)c1ccc[n+]([C@@H]2O[C@H](COP(=O)(O)OP(=O)(O)OC[C@H]3O[C@@H](n4cnc5c(N)ncnc54)[C@H](O)[C@@H]3O)[C@@H](O)[C@H]2O)c1 | mdh (Escherichia coli, UniProt P61889) | ITC | – | 467 µM |
| Cc1ncsc1-c1ccc(CNC(=O)[C@@H]2C[C@H](O)CN2C(=O)[C@@H](NC(=O)C2(F)CC2)C(C)(C)C)c(OCCc2ccc(CN3CCN(c4cc(-c5ccccc5O)nnc4N)CC3)cc2)c1 | VHL | SPR | – | > 10 µM |
| O=C(O)c1cccc(NC(=S)NC(=O)c2ccc3ccccc3c2)c1 | Stromal cell-derived factor 1 (CXCL12, Homo sapiens, UniProt P48061) | NMR | – | 64 µM |
| CC1(C)Cc2c(-c3ccccc3)c(-c3ccc(Cl)cc3)c(CC(=O)NCC(=O)O)n2C1 | Prostaglandin E synthase (PTGES, Homo sapiens, UniProt O14684) | ITC | – | 2.1 µM |
| Nc1ncnc2c1ncn2[C@@H]1O[C@H](COP(=O)(O)OS(=O)(=O)O)[C@@H](OP(=O)(O)O)[C@H]1O | SULT2A1 | fluorescence | – | 0.25 µM |
